In ChEMBL document CHEMBL1125436, “Anthracene-9,10-diones as potential anticancer agents. Synthesis, DNA-binding, and biological studies on a series of 2,6-disubstituted derivatives” (J Med Chem, 1992):

Key:
[1] = In vitro extracellular concentration required to reduce cell population to 50% against Chinese hamster V79 cells; format: functional, cell-based, Cricetulus griseus
Outline: (§1)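 Cells seeded at ca. […] cells mL⁻¹, grown 24 h and counted to confirm log growth, then given compound (acetic acid salt or free base) in aqueous solution. Exposure 2 days for L1210 and Walker 256, 6 days for V79. Surviving cells counted; percent growth inhibition versus untreated controls; value is extracellular concentration giving 50% reduction.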

Nucleic Acid [2] = experiment: Compound was evaluated for the increase in melting temperature (delta Tm) for calf Thymus DNA on interaction with Ligand at DNAp to ligand ratio 10:1; format: functional; conditions: Bos taurus
[3] = Estimated pKa value of the compound; format: physicochemical
[4] = In vitro extracellular concentration required to reduce cell population to 50% against Walker 256 (WS) carcinoma cells; format: functional, Rattus norvegicus; outline: as §1
L1210 = experiment: In vitro extracellular concentration required to reduce cell population to 50% against L1210 leukemia cells; format: functional, cell-based; conditions: Mus musculus; outline: as §1
Nucleic Acid [5] = experiment: Compound was evaluated for the increase in melting temperature (delta Tm) for calf Thymus DNA on interaction with Ligand at DNAp to ligand ratio 40:1; format: functional; conditions: Bos taurus
Nucleic Acid [6] = experiment: Compound was evaluated for the increase in melting temperature (delta Tm) for calf Thymus DNA on interaction with Ligand at DNAp to ligand ratio 20:1; format: functional; conditions: Bos taurus
Nucleic Acid [7] = experiment: Increase in Melting temperature (delta Tm) for Calf thymus DNA on interaction against ligand (mole ratio of 10:1); format: functional; conditions: Bos taurus
Nucleic Acid [8] = experiment: Increase in Melting temperature (delta Tm) for Micrococcus lysodeikticus DNA on interaction against ligand (mole ratio of 10:1); format: functional; conditions: Micrococcus luteus
Outline: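 M. lysodeikticus DNA (28% A+T) in HNE buffer pH 7.0, dialysed and centrifuged before use; DNAP 0.10 mM with ligand 0.01 mM (10:1). A260 monitored against temperature; Tm at midpoint of normalized curve, ΔTm versus native DNA; mean of at least three determinations.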

Nucleic Acid [9] = experiment: Increase in Melting temperature (delta Tm) for Clostridium perfringens DNA on interaction against ligand (mole ratio of 10:1); format: functional
Outline: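 Working DNAP 0.10 mM and ligand 0.01 mM. Absorbance at 260 nm was followed against temperature. Tm was taken at the midpoint of the normalized curve and compared with native DNA; mean of ≥3 determinations.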

## O=C(CN1CCOCC1)Nc1ccc2c(c1)C(=O)c1ccc(NC(=O)CN3CCOCC3)cc1C2=O
[1]
  IC50: > 100 µM
Nucleic Acid [2]
  ΔTm: 0.5
[3]
  pKa: 7.4
[4]
  IC50: > 100 µM
L1210
  IC50: > 100 µM
Nucleic Acid [5]
  ΔTm: 0.5
Nucleic Acid [6]
  ΔTm: 0.5

## CCN(CC)CCC(=O)Nc1ccc2c(c1)C(=O)c1ccc(NC(=O)CCN(CC)CC)cc1C2=O
Nucleic Acid [7]
  ΔTm: > 15.5
[1]
  IC50: 2.9 µM
Nucleic Acid [8]
  ΔTm: > 18.1
Nucleic Acid [2]
  ΔTm: > 15.5
[3]
  pKa: 10.8
[4]
  IC50: 2.7 µM
L1210
  IC50: 0.34 µM
Nucleic Acid [5]
  ΔTm: 3.7
Nucleic Acid [6]
  ΔTm: 7.7
Nucleic Acid [9]
  ΔTm: > 20.5

## O=C(CCN1CCCCC1)Nc1ccc2c(c1)C(=O)c1ccc(NC(=O)CCN3CCCCC3)cc1C2=O
Nucleic Acid [7]
  ΔTm: > 15.3
[1]
  IC50: 1.7 µM
Nucleic Acid [8]
  ΔTm: > 14.5
Nucleic Acid [2]
  ΔTm: > 15.3
[3]
  pKa: 10.4
[4]
  IC50: 2 µM
L1210
  IC50: 0.19 µM
Nucleic Acid [5]
  ΔTm: 3.7
Nucleic Acid [6]
  ΔTm: 7.3
Nucleic Acid [9]
  ΔTm: > 18.9

## O=C(CCN1CCC(CCO)CC1)Nc1ccc2c(c1)C(=O)c1ccc(NC(=O)CCN3CCC(CCO)CC3)cc1C2=O
[1]
  IC50: 3.95 µM
Nucleic Acid [2]
  ΔTm: > 15
[3]
  pKa: 10
[4]
  IC50: 5.5 µM
L1210
  IC50: 2.3 µM
Nucleic Acid [5]
  ΔTm: 4.3
Nucleic Acid [6]
  ΔTm: 8.3

## O=C(CCN1CCCCC1CCO)Nc1ccc2c(c1)C(=O)c1ccc(NC(=O)CCN3CCCCC3CCO)cc1C2=O (centres undefined)
Nucleic Acid [7]
  ΔTm: > 15.3
[1]
  IC50: 12 µM
Nucleic Acid [8]
  ΔTm: > 14.6
Nucleic Acid [2]
  ΔTm: > 15.3
[3]
  pKa: 10
[4]
  IC50: 3.6 µM
L1210
  IC50: 0.28 µM
Nucleic Acid [5]
  ΔTm: 4.1
Nucleic Acid [6]
  ΔTm: 9.2
Nucleic Acid [9]
  ΔTm: > 18.5

## CCN(CC)CC(=O)Nc1ccc2c(c1)C(=O)c1ccc(NC(=O)CN(CC)CC)cc1C2=O
Nucleic Acid [7]
  ΔTm: 13.5
[1]
  IC50: 18 µM
Nucleic Acid [8]
  ΔTm: > 16.6
Nucleic Acid [2]
  ΔTm: 13.5
[3]
  pKa: 10
[4]
  IC50: 19 µM
L1210
  IC50: 27 µM
Nucleic Acid [5]
  ΔTm: 3.7
Nucleic Acid [6]
  ΔTm: 7.7
Nucleic Acid [9]
  ΔTm: 16.6

## O=C(CCN1CCOCC1)Nc1ccc2c(c1)C(=O)c1ccc(NC(=O)CCN3CCOCC3)cc1C2=O
[1]
  IC50: 1.6 µM
Nucleic Acid [2]
  ΔTm: 4.9
[3]
  pKa: 8
[4]
  IC50: 4.2 µM
L1210
  IC50: 0.57 µM
Nucleic Acid [6]
  ΔTm: 3

## CN1CCN(CC(=O)Nc2ccc3c(c2)C(=O)c2ccc(NC(=O)CN4CCN(C)CC4)cc2C3=O)CC1
[1]
  IC50: 4.6 µM
Nucleic Acid [2]
  ΔTm: 13.6
[3]
  pKa: 9.5
[4]
  IC50: 4.6 µM
L1210
  IC50: 6.5 µM
Nucleic Acid [5]
  ΔTm: 4.2
Nucleic Acid [6]
  ΔTm: 8.2

## O=C(CCN1CCN(CCO)CC1)Nc1ccc2c(c1)C(=O)c1ccc(NC(=O)CCN3CCN(CCO)CC3)cc1C2=O
[1]
  IC50: 19.5 µM
Nucleic Acid [2]
  ΔTm: 7.2
[3]
  pKa: 9.5
[4]
  IC50: 6.6 µM
L1210
  IC50: 4.2 µM
Nucleic Acid [5]
  ΔTm: 2.9
Nucleic Acid [6]
  ΔTm: 4.6

## O=C(CCN1CCCCC1CO)Nc1ccc2c(c1)C(=O)c1ccc(NC(=O)CCN3CCCCC3CO)cc1C2=O (centres undefined)
[1]
  IC50: 3.6 µM
Nucleic Acid [2]
  ΔTm: 14.4
[3]
  pKa: 10
[4]
  IC50: 2.8 µM
L1210
  IC50: 0.5 µM
Nucleic Acid [5]
  ΔTm: 3.8
Nucleic Acid [6]
  ΔTm: 7.9

## O=C(CN1CCCCC1)Nc1ccc2c(c1)C(=O)c1ccc(NC(=O)CN3CCCCC3)cc1C2=O
Nucleic Acid [7]
  ΔTm: 14.3
[1]
  IC50: 30 µM
Nucleic Acid [8]
  ΔTm: 18.4
Nucleic Acid [2]
  ΔTm: 14.3
[3]
  pKa: 10
[4]
  IC50: > 100 µM
L1210
  IC50: 76 µM
Nucleic Acid [6]
  ΔTm: 8.2
Nucleic Acid [9]
  ΔTm: 19

## CN1CCN(CCC(=O)Nc2ccc3c(c2)C(=O)c2ccc(NC(=O)CCN4CCN(C)CC4)cc2C3=O)CC1
[1]
  IC50: 1.8 µM
Nucleic Acid [2]
  ΔTm: 9.2
[3]
  pKa: 9
[4]
  IC50: 3.1 µM
L1210
  IC50: 1.7 µM
Nucleic Acid [6]
  ΔTm: 4.4

## O=C1c2c(O)ccc(O)c2C(=O)c2c(NCCNCCO)ccc(NCCNCCO)c21 [MITOXANTRONE]
Nucleic Acid [7]
  ΔTm: > 15
Nucleic Acid [8]
  ΔTm: > 11.7
Nucleic Acid [2]
  ΔTm: > 15
[3]
  pKa: 7.4
[4]
  IC50: 0.01 µM
L1210
  IC50: 0.002 µM
Nucleic Acid [6]
  ΔTm: 7.4
Nucleic Acid [9]
  ΔTm: > 26.4

## O=C(CCN(CCO)CCO)Nc1ccc2c(c1)C(=O)c1ccc(NC(=O)CCN(CCO)CCO)cc1C2=O
Nucleic Acid [7]
  ΔTm: 10.9
[1]
  IC50: 25.5 µM
Nucleic Acid [8]
  ΔTm: > 15.7
Nucleic Acid [2]
  ΔTm: 10.9
[3]
  pKa: 9
[4]
  IC50: > 100 µM
L1210
  IC50: 4.2 µM
Nucleic Acid [5]
  ΔTm: 3.2
Nucleic Acid [6]
  ΔTm: 6.1
Nucleic Acid [9]
  ΔTm: 11.7
